Screening results (PubChem BioAssay)
KCNQ1 inh: inhibitors of human KCNQ1 channel, primary screen, cell-based, thallium flux, high-throughput; B-score at 10 µM; AID 2642, 2010; Potassium voltage-gated channel subfamily KQT member 1 (Homo sapiens), P51787; 1.3% of 310,000 active; CHO-K1 KCNQ1, FluxOR thallium flux fluorescence; active compounds read high;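 active means compounds whose thallium flux B-score, printed positive for inhibition, exceeds three library SD while starting fluorescence stays within three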;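 further: channel opened by potassium depolarization with thallium stimulus after 20 min compound exposure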
KCNQ1 pot: potentiators or activators of KCNQ1 channel, primary screen, cell-based, thallium flux, high-throughput; Potassium voltage-gated channel subfamily KQT member 1 (Homo sapiens), P51787; CHO-K1 KCNQ1, thallium flux FluxOR fluorescence; active compounds read high; B-score at 10 µM; 0.35% of 310,000 active;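 active means fluorescence ratio B-score, a plate-corrected score, at least three library SD, with initial intensity B-score within 5 SD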
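assay system = KCNQ1-transfected CHO-K1 cells | medium = assay buffer with matched DMSO | probe or stimulus = depolarizing K+/Tl+ stimulus, K2SO4 and Tl2SO4 each 12.5 mM in 5x stock | dosing = single dose | incubation = dye 90 min, compound 20 min, room temperature | detection = kinetic FluxOR fluorescence, 10 s baseline plus 110 s post-stimulus | evaluation = ratio B score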
KCNK3 block: human KCNK3 channel inhibitors, primary screen, CHO cells, FluxOR thallium flux, B-score. FluxOR fluorescence; active compounds read low. B-score at 10 µM. 0.84% of 340,000 active;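 active means B-score under library mean minus 4 SD, starting fluorescence ratio at most library mean plus 5 SD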;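 further: more negative B-score means stronger inhibition of thallium flux through KCNK3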
Target sequence (O14649 whole entry, looked up): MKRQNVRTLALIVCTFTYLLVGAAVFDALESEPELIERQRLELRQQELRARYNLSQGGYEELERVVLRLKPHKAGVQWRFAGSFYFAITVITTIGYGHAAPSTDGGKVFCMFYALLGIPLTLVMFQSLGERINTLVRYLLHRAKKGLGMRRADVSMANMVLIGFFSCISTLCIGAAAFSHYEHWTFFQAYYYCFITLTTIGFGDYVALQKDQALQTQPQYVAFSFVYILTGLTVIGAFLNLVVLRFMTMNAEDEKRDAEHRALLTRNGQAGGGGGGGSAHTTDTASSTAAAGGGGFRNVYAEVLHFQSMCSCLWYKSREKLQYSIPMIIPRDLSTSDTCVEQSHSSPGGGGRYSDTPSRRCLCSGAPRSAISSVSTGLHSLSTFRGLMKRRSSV
KCNK9 inh: KCNK9 potassium channel inhibitors, primary screen, HEK293 cells, thallium flux; 1.2% of 310,000 active; AID 488922, 2010; FluxOR thallium flux fluorescence; active compounds read low; B-score at 10 µM; Potassium channel subfamily K member 9 (Homo sapiens), Q9NPC2;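 active means ratio B-score over 3 SD below the library mean, with starting fluorescence within 5 SD of its mean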;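 further: negative B-score means less thallium flux so channel inhibition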
hERG rescue: hERG rescue from dofetilide block, primary screen, cell-based, CHO-hERG, FluxOR thallium flux, dofetilide IC70. Voltage-gated inwardly rectifying potassium channel KCNH2 (Homo sapiens), Q12809. dofetilide IC70 present. 0.51% of 310,000 active. activation (rescue from dofetilide block), less the hit threshold, % at 10 µM. AID 1511, 2009;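 active means activation above the mean of controls blocked by dofetilide plus 5 SD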;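 further: thallium influx through hERG after potassium depolarization seen as dye fluorescence rise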
KCNK9 inh conf: KCNK9 potassium channel inhibitors, confirmation, HEK293 cells, thallium flux, duplicate; shares compounds with KCNK9 inh; inhibition, % at 10 µM; FluxOR thallium flux fluorescence; 43% of 4,900 active; AID 492992, 2010;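 active means thallium signal inhibited by more than 5 SD of the compound-free buffer control wells, on both duplicate plates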;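 further: 0% = assay buffer control wells without compound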
Kir2-1 spec: mouse Kir2.1 channel inhibition, confirmation, selectivity assay for KCNK9 modulator project, cell-based, HEK293, thallium flux; inhibition, % at 10 µM; Kir2.1 cells, FluxOR thallium flux fluorescence; shares compounds with KCNK9 inh; 4% of 4,900 active;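 active means thallium signal drop more than 5 SD beyond the mean of the no-compound control wells, seen in both duplicate plates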;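 further: signal is fluorescence rise after thallium addition divided by baseline fluorescence; plate controls were assay buffer only for no effect and full block by chlorpromazine control for full effect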
HEK293 Tl ctr: thallium flux in non-induced HEK293 cells, confirmation, counter-screen for KCNK9 inhibitor project, cell-based, second counter screen, non-induced KCNK9-HEK293; shares compounds with KCNK9 inh; FluxOR thallium flux; inhibition, % at 10 µM; 40% of 4,900 active; AID 492997, 2010;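 active means thallium signal drop beyond 5 SD of the untreated control mean, on both duplicate plates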;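 further: plate controls were buffer only IC0 wells for no effect and SID17386958 at its maximal inhibitory level for full effect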
* marks the source's active call; other numbers are inactive results; i = inactive; nt = no result shown. Only some compounds are listed: those with a hit (about 3.1% of all), similar ones and a draw of the others.

SMILES	KCNQ1 inh	KCNQ1 pot	KCNK3 block	KCNK9 inh	hERG rescue	KCNK9 inh conf	Kir2-1 spec	HEK293 Tl ctr
C/C(=N\NC(=O)c1cc(C)nc2ccccc12)c1ccco1	i	i	i	i	-14	nt	nt	nt
CCOC(=O)c1c(NC(=O)CSc2nnc(C)s2)sc2c1CCC(C)C2 (centres undefined)	i	i	i	-9.8*	-13	i	i	52%*
CCC(C)NC(=O)c1ccccc1NC(=O)c1ccc(CSc2ccc(C)cc2)cc1 (centres undefined)	i	i	i	i	-13	i	i	i
N#Cc1ccccc1S(=O)(=O)N1CCN(C(=O)[C@@H]2CCCN2C(=O)c2cccs2)CC1	nt	nt	i	nt	nt	nt	nt	nt
COc1ccc(NC(=O)Cc2ccc(C)c(C)c2)cc1S(=O)(=O)N1CCCCC1	nt	nt	i	nt	nt	nt	nt	nt
CC(c1ccccc1)n1c(SCC(=O)N2CC(=O)Nc3ccccc32)nc2ccccc2c1=O (centres undefined)	i	i	i	-9*	-6	36%*	i	i
COC(=O)c1ccc2cc(OC)cc([N+](=O)[O-])c2n1	nt	nt	i	nt	nt	nt	nt	nt
COc1ccc(-c2nn(-c3ccccc3)cc2C(=O)NCCCn2ccnc2)cc1	i	i	i	i	-2	nt	nt	nt
COc1cc(OC)cc(C(=O)NCC(=O)OCC(=O)c2cc(C)n(Cc3ccco3)c2C)c1	i	i	i	i	-8	nt	nt	nt
Cc1ccc(S(=O)(=O)c2nc(-c3ccccc3)oc2NCc2cccnc2)cc1	i	i	i	i	-10	nt	nt	nt
Cc1ccc(CN2CCN(/N=C\C(Br)=C\c3ccccc3)CC2)cc1	i	i	i	i	-1	i	i	i
COc1ccc(C(CNC(=O)CCNS(=O)(=O)c2ccc(C)cc2)N2CCOCC2)cc1 (centres undefined)	i	i	i	i	-9	nt	nt	nt
Cc1ccc(OC(=O)c2ccc(S(=O)(=O)N(C)C)cc2)c(-n2nc3ccccc3n2)c1	i	i	i	i	-16	nt	nt	nt
CCOc1cc(C(=O)OCC(=O)Nc2ccc(F)cc2Cl)ccc1OCC(=O)N1CCOCC1	nt	nt	i	nt	nt	nt	nt	nt
O=C(CCCN1C(=O)c2ccccc2C1=O)Oc1ccc(F)cc1	i	i	i	i	-3	nt	nt	nt
CN(C)CCn1c(=O)n(Cc2ccco2)c(=O)c2c3c(sc21)CCCCC3	i	i	i	i	-20	i	i	i
C[n+]1cccc(/C=N/Nc2nc(Cl)c(C#N)c(Cl)c2Cl)c1	i	i	i	i	-5	i	i	i
COc1ccc(CN(C(=O)CSc2nnc(-c3ccc(F)cc3)o2)c2ccc(F)cc2)cc1	i	i	i	i	-12	nt	nt	nt
COc1cccc(-c2nc(CS(=O)(=O)CC(=O)Nc3cc(F)ccc3F)c(C)o2)c1	i	i	i	i	-6	nt	nt	nt
CCOC(=O)c1ccccc1NC(=O)COC(=O)CCNS(=O)(=O)c1ccccc1	i	i	i	i	-12	nt	nt	nt
NC(=O)C1CCN(CC(=O)N2N=CCC2c2ccccc2)CC1 (centres undefined)	i	i	i	-8.9*	-7	i	i	i
COCC(C)n1c(SCC(=O)N2CC(=O)Nc3ccccc32)nc2ccccc2c1=O (centres undefined)	nt	nt	i	nt	nt	nt	nt	nt
CC(=NNC(=O)c1ccc(NS(=O)(=O)c2cccs2)cc1)c1ccc(OCC(N)=O)cc1	nt	nt	i	nt	nt	nt	nt	nt
CC(NCC(=O)NCC(=O)Nc1ccc(F)cc1)c1cccc(C(F)(F)F)c1 (centres undefined)	nt	nt	i	nt	nt	nt	nt	nt
COC(=O)C1=C(C)OC(N)=C(C#N)C1c1c(C)nn(-c2ccccc2)c1Cl (centres undefined)	i	i	i	-13*	-18	37%*	i	i
SMILES	KCNQ1 inh	KCNQ1 pot	KCNK3 block	KCNK9 inh	hERG rescue	KCNK9 inh conf	Kir2-1 spec	HEK293 Tl ctr
CC(=O)N1CCN(S(=O)(=O)c2cccc(C(=O)Nc3cc(C(F)(F)F)ccc3N3CCOCC3)c2)CC1	i	i	i	i	-14	nt	nt	nt
COc1ccc(Cl)cc1Nc1ncnc2sc(C)c(S(=O)(=O)N3CCC(C)CC3)c12	i	i	i	-9.7*	-11	48%*	i	34%*
O=C(CC(Nc1ccccc1)c1ccc(F)cc1)c1ccccc1 (centres undefined)	i	i	i	-9.7*	-14	60%*	i	42%*
O=C(Oc1ccc2ccc(=O)oc2c1)c1ccc([N+](=O)[O-])cc1	i	i	i	-15*	-11	40%*	i	i
Cc1nnc(SCc2ccccc2)nc1-c1ccccc1	i	i	i	i	-11	i	i	i
COc1ccc(/C=C/C(=O)NC(=S)Nc2ccc(S(=O)(=O)N=C(N)N)cc2)cc1OC	i	i	i	i	-5	nt	nt	nt
Cc1cc(C(=O)COC(=O)C2CCN(C(=O)c3ccc(Cl)cc3)CC2)c(C)n1CC1CCCO1 (centres undefined)	i	i	i	i	-15	i	i	i
COC(=O)c1ccc(CNC(=O)Cn2cnc3c(SC)nc(N)nc32)cc1	nt	nt	i	nt	nt	nt	nt	nt
CC(C)(C)NC(=O)Cn1nc(C(F)(F)F)c2c1CCCC2	i	i	i	i	-5	i	i	i
CCCCn1c(=O)c2ccccc2c2ccccc2c1=O	nt	nt	i	nt	nt	nt	nt	nt
O=C1c2[nH]nc(-c3ccccc3O)c2C(c2cccc(O)c2)N1Cc1ccco1 (centres undefined)	i	i	i	-8.4*	-15	26%*	i	30%*
O=S(=O)(NCC(c1ccco1)N1CCN(c2ccccc2F)CC1)c1ccc2c(c1)OCCO2 (centres undefined)	i	i	i	i	-10	nt	nt	nt
O=C(c1cccs1)N1CCCC(N2CCN(c3cccc(C(F)(F)F)c3)CC2)C1 (centres undefined)	i	i	i	i	-17	i	i	i
CCC(C)(C)n1nnnc1C(C(C)C)N(Cc1ccco1)Cc1cc2cc3c(cc2[nH]c1=O)OCO3 (centres undefined)	i	i	i	-10*	-9	42%*	i	42%*
CC1=CC2=NC(=O)/C(=C\c3cccn3CCOc3cc(C)ccc3C)C(=N)N2O1	i	i	i	-8.8*	-11	66%*	i	29%*
C/C(CC(=O)Nc1c(C)cc(C)cc1C)=N\NC(=O)Cc1ccccc1	i	i	i	i	-5	nt	nt	nt
